The text below walks through data of ChEMBL document CHEMBL3232807, “Genomics-guided discovery of endophenazines from Kitasatospora sp. HKI 714” (2014).

Holding throughout (format): functional
The test system of one experiment is Staphylococcus aureus. The experiment is described as follows: Antimicrobial activity against methicillin-resistant Staphylococcus aureus SG 511 by broth dilution method. In short, it runs like this:
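MIC was determined by broth dilution following NCCLS guidelines, using S. aureus SG 511 (MRSA).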

The test system of experiment [1] is Mycolicibacterium fortuitum. Description: Antimicrobial activity against Mycobacterium fortuitum IMET 10667 by broth dilution method. In short, it runs like this: (§1)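 MIC was determined by broth dilution following the NCCLS standard method.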
Another experiment has as its system Mycolicibacterium aurum. The experiment is described as follows: Antimicrobial activity against Mycobacterium aurum SB 66 by broth dilution method. In short, it runs like this: as §1
On the technique in general: Broth dilution looks for growth in wells or tubes with falling amounts of substance.

The subject of the next experiment is Mycolicibacterium vaccae. Description: Antimicrobial activity against Mycobacterium vaccae IMET 10670 by broth dilution method. Summed up:
as §1

The test system of experiment [2] is Mycolicibacterium smegmatis. Description: Antimicrobial activity against Mycobacterium smegmatis SG 987 by broth dilution method. In short, it runs like this:
as §1

Experiment [3] relates to Mycobacterium avium complex sp. Description: Antimicrobial activity against Mycobacterium avium complex by BACTEC radiometric assay.
Experiment [4] concerns Mycobacterium tuberculosis. Description: Antimicrobial activity against Mycobacterium tuberculosis by BACTEC radiometric assay.

SMILES strings stand for the structures. ≈ marks a conversion by molar mass, not a printed value.

As a reminder, the MIC is the least concentration at which growth counts as inhibited. A higher MIC goes with a need for much substance.

Turning to `CC(C)(O)/C=C/c1cccc2nc3cccc(C(=O)O)c3nc12`, the MIC in the experiment with Staphylococcus aureus came to 100 µg/mL (≈ 324 µM); in experiment [1], 25 µg/mL (≈ 81.1 µM); against Mycolicibacterium aurum it was 25 µg/mL (≈ 81.1 µM); in the experiment on Mycolicibacterium vaccae, 25 µg/mL (≈ 81.1 µM); in experiment [2] it was 50 µg/mL (≈ 162 µM).
For the compound `C/C(=C\Cc1cccc2nc3cccc(C(=O)O)c3nc12)CO`, the MIC in the experiment on Staphylococcus aureus worked out at 100 µg/mL (≈ 324 µM); in experiment [1], 25 µg/mL (≈ 81.1 µM); against Mycolicibacterium aurum it was 25 µg/mL (≈ 81.1 µM); in the experiment with Mycolicibacterium vaccae it was 25 µg/mL (≈ 81.1 µM); in experiment [2] it was 50 µg/mL (≈ 162 µM).
On to `O=C(O)c1cccc2nc3ccccc3nc12` [PHENAZINE-1-CARBOXYLIC ACID], for which the minimum inhibitory concentration (MIC) stood at 100 µg/mL (≈ 446 µM) with Staphylococcus aureus; 50 µg/mL (≈ 223 µM) in experiment [1]; 50 µg/mL (≈ 223 µM) in the experiment on Mycolicibacterium aurum; 25 µg/mL (≈ 111 µM) against Mycolicibacterium vaccae; 50 µg/mL (≈ 223 µM) in experiment [2].
Take `O=C(O)c1cn(C2CC2)c2cc(N3CCNCC3)c(F)cc2c1=O` [CIPROFLOXACIN]: the MIC against Staphylococcus aureus was found to be 12.5 µg/mL (≈ 37.7 µM); in experiment [1], 0.1 µg/mL (≈ 0.302 µM); against Mycolicibacterium aurum, 0.1 µg/mL (≈ 0.302 µM); in the experiment on Mycolicibacterium vaccae it was 0.1 µg/mL (≈ 0.302 µM); in experiment [2], 0.78 µg/mL (≈ 2.35 µM).
With `CC(C)/N=c1\cc2n(-c3ccc(Cl)cc3)c3ccccc3nc-2cc1Nc1ccc(Cl)cc1` [CLOFAZIMINE], the MIC in experiment [3] and in experiment [4] was 0.12 µg/mL (≈ 0.253 µM) throughout.
Take `O=C(O)c1cccc2c1Nc1ccccc1N2C(=O)CO`: the minimum inhibitory concentration (MIC) in the experiment with Staphylococcus aureus is 100 µg/mL (≈ 352 µM); in experiment [1] it was 50 µg/mL (≈ 176 µM); in the experiment on Mycolicibacterium aurum, 50 µg/mL (≈ 176 µM); against Mycolicibacterium vaccae, 25 µg/mL (≈ 87.9 µM); in experiment [2], 50 µg/mL (≈ 176 µM).
